Reference: the RNAGym collection of RNA variant scans (doi:10.1126/science.aae0568)
Variants at the floor of the assay were thinned out.

B1: tRNA (parent)
chain: GUUCCGUUGGCGUAAUGGUAACGCGUCUCCCUCCUAAGGAGAAGACUGCGGGUUCGAGUCCCGUACGGAACG

Variants of: B1
Experiment: yeast fitness relative to wild type (ratio to wild type); higher = fitter; tRNA-Arg(CCU), competitive growth, 37 C, YPD
In short: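 Gene amplicons from the start population and from each of six end populations were read by 100-nucleotide paired-end sequencing. Those end populations came from pooled Saccharomyces cerevisiae strains carrying tRNA-Arg(CCU) gene variants at the native locus, competed in YPD at 37°C for 24 hours. Fitness relative to wild type was worked out from changes in genotype frequencies. Genotypes needed ≥ 100 starting reads, and estimates < 0.5 were set to 0.5.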

Going from A20U C34A G58C C62A A69C to A21G A42G A45G, the yeast fitness rises from ≤ 0.5 to 0.989.

A20U C31G A69C and A20U C34G G38C cannot be ordered by yeast fitness: ≤ 0.5 for the first, ≤ 0.5 for the second.

A21G A40G A42C U53A U54C and A20U C31G C55G A57U cannot be ordered by yeast fitness: ≤ 0.5 for the first, ≤ 0.5 for the second.

A21C U47C A65C and A20U C34U G41A cannot be ordered by yeast fitness: ≤ 0.5 for the first, ≤ 0.5 for the second.

A20U C30A A40C and A21C G25C U26G C62A cannot be ordered by yeast fitness: ≤ 0.5 for the first, ≤ 0.5 for the second.

Compared with A21C A37U A42U C46G U47G, A21C U32A U35C is lower in yeast fitness: 0.534 for the first, ≤ 0.5 for the second.

A20U U28A C33U and A20U G38C G50C A65C cannot be ordered by yeast fitness: ≤ 0.5 for the first, ≤ 0.5 for the second.

A21C C22A C29U C49G and A21C U26A C31U cannot be ordered by yeast fitness: ≤ 0.5 for the first, ≤ 0.5 for the second.

First: A21G C24U
Second: A21G A40C G50C
The yeast fitness of the first is higher: 0.989 for the first, ≤ 0.5 for the second.

First: A20U C29U A57G A65G
Second: A20U G25A C27G G67A
The yeast fitness of the first is lower: ≤ 0.5 for the first, 0.542 for the second.

Going from A21G A45C A69U to A20U C24U A43G U59A, the yeast fitness falls from 0.762 to ≤ 0.5.

Going from A20U G41C G51C C62G to A20U G23A C49U, the yeast fitness falls from 0.735 to 0.609.

First: A20U G39C
Second: A21C C24G A37U C55U
The yeast fitness of the first is higher: 0.81 for the first, ≤ 0.5 for the second.

Going from A21C C34U C66U to A21C C24G U32A A42C A65U, the yeast fitness rises from ≤ 0.5 to 0.543.

Going from A20U G68U to A21C C30G C66A, the yeast fitness falls from 0.792 to 0.572.

Going from A21G C22A A40U to A21C G67C, the yeast fitness rises from ≤ 0.5 to 0.654.

Going from A20U G50C to A21C C34U C49U, the yeast fitness falls from 0.638 to ≤ 0.5.

First: A20U G38A A57U
Second: A20U U32A G67C
The yeast fitness of the first is lower: ≤ 0.5 for the first, 0.543 for the second.

Going from A21C G25C U26G to A21C A37C C55A G58A, the yeast fitness falls from 0.59 to 0.515.

Going from A20U U28C A69C to A21C C33U C61A G68C, the yeast fitness falls from 0.699 to ≤ 0.5.

Compared with A21G A43U G58C U59C, A21C G44C G50A A57G G68C is lower in yeast fitness: 0.67 for the first, ≤ 0.5 for the second.

First: A20U U32C A43G
Second: A20U C62U U64G
The yeast fitness of the first is higher: 0.659 for the first, 0.603 for the second.

Compared with A20U U28C A40U C62G, A20U C31G C55G C60G C66U A70U is lower in yeast fitness: 0.533 for the first, ≤ 0.5 for the second.

Going from A21C G44C to A20U C31U C62U, the yeast fitness rises from 0.627 to 0.826.

First: A21G A43U
Second: A21C C34G A36G C46A C66A A70G
The yeast fitness of the first is higher: 0.963 for the first, ≤ 0.5 for the second.

Compared with A21G C22G G25A G63A A69U, A20U C31U A57U is higher in yeast fitness: ≤ 0.5 for the first, 0.567 for the second.

A21C U59A A65U and A20U C30A G52A A65U cannot be ordered by yeast fitness: ≤ 0.5 for the first, ≤ 0.5 for the second.

Compared with A21G A43C C60A, A20U G25A C49G is higher in yeast fitness: ≤ 0.5 for the first, 0.619 for the second.

Going from A20U G41C G56C to A21C G25A C30A A37U C66A, the yeast fitness falls from 0.574 to ≤ 0.5.

Going from A21G A40G A42U U59G to A20U C61U C66U, the yeast fitness rises from ≤ 0.5 to 0.559.

A20U C31U G56A C61U and A21C C27U C46G G48A C62G G68C cannot be ordered by yeast fitness: ≤ 0.5 for the first, ≤ 0.5 for the second.

First: A20U G25C A37G C60G C61G
Second: A21C C24U A37C G39A C49G A69C
The yeast fitness of the first is higher: 0.561 for the first, ≤ 0.5 for the second.

Compared with A20U C24A A57C, A21G C22A A40U C61U is higher in yeast fitness: ≤ 0.5 for the first, 0.507 for the second.

First: A20U U28A C31U C55G A57C
Second: A20U G25C
The yeast fitness of the first is lower: ≤ 0.5 for the first, 0.885 for the second.

First: A21G C24G A37U
Second: A21C C27U C33U
The yeast fitness of the first is higher: 0.573 for the first, 0.544 for the second.

A21C U28G A43C G52C G67U and A20U C29G A37G G44A G63A cannot be ordered by yeast fitness: ≤ 0.5 for the first, ≤ 0.5 for the second.

Going from A21C C22G A70C to A20U U26A C55U, the yeast fitness rises from ≤ 0.5 to 0.747.

A20U G51C A65G and A21C C22U G38C A40C cannot be ordered by yeast fitness: ≤ 0.5 for the first, ≤ 0.5 for the second.

Going from A20U U26C to A20U U35C G44C, the yeast fitness falls from 0.89 to 0.592.

Compared with A21C A42G A69C A70G, A20U C31A C33G G56A is lower in yeast fitness: 0.543 for the first, ≤ 0.5 for the second.

Going from A20U C24G C31G G52A C55G C61U to A21C U32C, the yeast fitness rises from ≤ 0.5 to 0.864.

A20U U28G U32G C34G C66U and A20U G23C U53A C55U cannot be ordered by yeast fitness: ≤ 0.5 for the first, ≤ 0.5 for the second.

First: A21C C27A C49G
Second: A21G A40C C55A
The yeast fitness of the first is higher: 0.54 for the first, ≤ 0.5 for the second.

A20U G41C C46U C66A and A21C C27U G58C C62G cannot be ordered by yeast fitness: ≤ 0.5 for the first, ≤ 0.5 for the second.

Compared with A21C C22U C31U C33U C62A, A21C A36C G56A is lower in yeast fitness: 0.61 for the first, 0.562 for the second.

Going from A21C U32C C34A to A21C U47A G52C, the yeast fitness rises from ≤ 0.5 to 0.662.

Compared with A21C C30U A43U G48C, A20U U28G U32G C34G is higher in yeast fitness: ≤ 0.5 for the first, 0.513 for the second.

Compared with A20U C61A, A20U C61G is higher in yeast fitness: 0.646 for the first, 0.712 for the second.

Going from A21G A36U to A20U G25A A69U, the yeast fitness rises from 0.583 to 0.838.

Compared with A20U C29G U47C C49G G63C, A21G C22G C49U G51A is higher in yeast fitness: ≤ 0.5 for the first, 0.603 for the second.

First: A21G A65G
Second: A21C C29U A45U
The yeast fitness of the first is higher: 1.01 for the first, 0.521 for the second.

A20U C33U A43G U64C and A20U U35A C46G C49U cannot be ordered by yeast fitness: ≤ 0.5 for the first, ≤ 0.5 for the second.

Going from A20U C46U C55G to A21C C31A C46A U54C, the yeast fitness falls from 0.539 to ≤ 0.5.

Compared with A21C A45C C49U, A20U C34A G38A U59A is lower in yeast fitness: 0.582 for the first, ≤ 0.5 for the second.

Compared with A20U G25A G67U, A20U U26C C30A U47A A65U is lower in yeast fitness: 0.673 for the first, ≤ 0.5 for the second.

Compared with A20U G50A G68C, A21C C49A A70G is higher in yeast fitness: ≤ 0.5 for the first, 0.626 for the second.

Going from A21C C29U A57U C60U C62U C66U to A21C A42U G52A C60A A69G, the yeast fitness falls from 0.564 to ≤ 0.5.

A21G A42G A65C G67A and A21C A45G G63C C66U cannot be ordered by yeast fitness: ≤ 0.5 for the first, ≤ 0.5 for the second.

Going from A21C C62U to A21C C62G, the yeast fitness falls from 0.798 to 0.723.

Compared with A21C C62A, A20U G25C A37G C60G C61G A70U is lower in yeast fitness: 0.788 for the first, ≤ 0.5 for the second.

Going from A21C C61A G68A to A20U G50A C60G, the yeast fitness falls from 0.515 to ≤ 0.5.

A20U U32G U35A C62U A69C and A21C G58C C66U cannot be ordered by yeast fitness: ≤ 0.5 for the first, ≤ 0.5 for the second.

Compared with A20U U32A C66U, A21C C27U A57G is higher in yeast fitness: 0.554 for the first, 0.79 for the second.

First: A21C G68C A69U
Second: A20U U54A
The yeast fitness of the first is lower: ≤ 0.5 for the first, 0.699 for the second.

A21C U28A G50A and A20U C31U G56A A69C cannot be ordered by yeast fitness: ≤ 0.5 for the first, ≤ 0.5 for the second.

Going from A20U C30G C33A G50A G52A C60U C61G G67A to A21C C27U U47A, the yeast fitness rises from ≤ 0.5 to 0.545.

Compared with A20U U64G, A21G A70C is higher in yeast fitness: 0.725 for the first, 0.993 for the second.

Going from A20U C24U A42C C62G to A20U C34A C62U, the yeast fitness falls from 0.735 to 0.542.

Compared with A21C C30A C62U A70U, A21C A45C C62G A65C is higher in yeast fitness: ≤ 0.5 for the first, 0.574 for the second.

Going from A21G A42C G50A to A21C C24A A65C, the yeast fitness falls from 0.648 to ≤ 0.5.

Compared with A21C C62U C66U, A21C C34G A36G C46A is higher in yeast fitness: 0.533 for the first, 0.586 for the second.

Compared with A21C C29A G52C G68A, A20U G52A is higher in yeast fitness: 0.664 for the first, 0.759 for the second.

First: A21C U28C A45G
Second: A20U G38C C49A
The yeast fitness of the first is higher: 0.603 for the first, ≤ 0.5 for the second.

A20U C27G C46G C49U and A21C A36C U47A C62G cannot be ordered by yeast fitness: ≤ 0.5 for the first, ≤ 0.5 for the second.

Compared with A20U U28G C30U U32G C34G, A21C A43G G58A is higher in yeast fitness: ≤ 0.5 for the first, 0.892 for the second.

A21C A43G G58C and A21G A36G G38C C49U cannot be ordered by yeast fitness: ≤ 0.5 for the first, ≤ 0.5 for the second.

Going from A21C U26A A40U to A20U C66A, the yeast fitness rises from 0.534 to 0.612.

First: A21C G23A G52C A57C
Second: A21C G68U
The yeast fitness of the first is lower: ≤ 0.5 for the first, 0.789 for the second.

Going from A21C G68A to A21C C27U C61G, the yeast fitness falls from 0.799 to 0.534.

Compared with A20U C31G, A20U C31U G38C is lower in yeast fitness: 0.865 for the first, 0.553 for the second.

Compared with A21G A37C A57C, A21C C27U C33A A37C is higher in yeast fitness: ≤ 0.5 for the first, 0.554 for the second.

Going from A20U G23A C66U to A21C C27A U28A A45G A69C, the yeast fitness falls from 0.55 to ≤ 0.5.

Going from A21C C22U C31U C33U G48C to A21C C34A, the yeast fitness rises from ≤ 0.5 to 0.605.

Work on A21G A57U A70U yielded a yeast fitness of 0.582.
